Screening data from PubChem.
Dynein transport: blocks dynein driven cargo transport along microtubules. 220,000 tested, 0.47% active. 3617.4 mouse cells, GR-EGFP nuclear translocation imaging; test concentration mostly 20 µM; stimulated with dexamethasone, 1 µM; stronger effect = lower value. z-score, hits read low;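 active means plate z-score of nuclear minus cytoplasmic receptor signal below a set negative limit, without overly bright fluorescence or cell loss, cut at about -3.5 in these data, passing the limit was not always enough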;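 further: z-score of nuclear minus cytoplasmic ring GR-EGFP intensity difference per well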
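Buffer or medium: Induction medium lacking tetracycline, stripped serum | Also added: Dexamethasone agonist, 1.0 µM final, for 30 min | Timing: 48 h induction, 1 h compound, 30 min dex at 37 °C | Detection: Formaldehyde fixation, Hoechst nuclear stain, 10x automated fluorescence imaging | Measure: Nuclear versus cytoplasmic GR-EGFP signal, averaged per well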
Ins promoter up: MIN6 insulin promoter up-regulation | MIN6 insulin promoter-GFP reporter, high-content imaging; stronger effect = higher value | AID 1625 | 190,000 tested, 0.3% active | z-score at 5 µM;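 active means z-score above 3 at 5 µM with at least 500 cells counted in the well; inconclusive means wells under 500 cells, flagged as cytotoxic or low count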
INS promoter inh: TRM-6 insulin promoter activity inhibition; TRM-6 cells, insulin promoter-eGFP reporter, imaging; reporter expression induced with tamoxifen; inhibition, % at 2 µM; 130,000 tested, 0.9% active;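 active means inhibition above the mean plus 3 SD, with well images judged a real hit on visual review, cut at about 60% in these data, passing the limit was not always enough; inconclusive means inhibition over the cutoff but images rejected on review; inactive means inhibition not above the cutoff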
Autophagy HCS: modulators of autophagy. MEF GFP-LC3 puncta imaging; test concentration mostly 10 µM. 190,000 tested, 0.98% active. calls only at 10 µM (by protocol). AID 463193;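 active means percentage of spot-positive cells more than 3 SD above its plate mean, without a fluorescence outlier flag or 80% toxicity; inconclusive means no clear call, values can overlap the other calls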;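 further: spot-positive cell cutoff set from DMSO-treated cells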
The depositor's hits bear a star; i = inactive; ? = inconclusive; . = no result given; + = active, no number. The list is not random: actives were taken first. Their share in the collection is about 2%.

SMILES	Dynein transport	Ins promoter up	INS promoter inh	Autophagy HCS
CCCCN(C)C1=Nc2cccc3cccc1c23	-0.74	.	75.3*	i
CCc1oc(C(=O)O)cc1CN(CC)CC	-0.111	-0.18	25.0	i
CCC(=O)Nc1ccc(C(=O)CSc2nc3ccccc3[nH]2)cc1	-1	.	60.0*	i
CCC(C)n1c(NC(=O)c2ccccc2)c(C#N)c2nc3ccccc3nc21 (stereo not drawn)	-0.744	.	12.5	+
CCOC(=O)N1CCC(N2CCN(C3CCCC3)C(CCO)C2)CC1 (stereo not drawn)	-0.655	-0.16	.	i
CCOc1ccccc1NC(=O)NCc1ccco1	0.629	0.08	.	.
O=C(COc1ncnc2ccccc12)Nc1cc([N+](=O)[O-])ccc1F	-0.707	1.11	.	.
CCCCN1C(=O)C2(NNc3ccccc3O2)c2ccccc21 (stereo not drawn)	-2.57	.	-170.0	i
COCCNC(=O)/C(C#N)=c1\s/c(=C\c2ccccc2OC(F)F)c(=O)n1Cc1ccccc1	-0.334	0.49	.	+
O/N=C/c1ccc2ccccc2c1	0.302	-0.57	.	i
COc1ccc(NC(=O)C2CCCN2C(=O)Nc2ccccc2)cc1OC (stereo not drawn)	0.93	0.55	6.9	i
CCC(C)(C)NC(=O)CN(Cc1ccccc1Cl)C(=O)CCC(=O)Nc1cc(C)ccn1	0.404	-1.29	-47.6	i
Cc1c(CN2CCCC(C(=O)c3cccc(OC(C)C)c3)C2)c(=O)n(-c2ccccc2)n1C (stereo not drawn)	1.27	-0.29	.	+
O=C(COc1ccccc1)N1CCN=C1c1ccccc1	-0.282	3.07*	-42.9	i
COc1ccc(C(=O)N[C@H](C(=O)N2CCN(c3ccccc3F)CC2)C(C)C)cc1	-1	0.26	27.8	i
COc1ccc2nc(Nc3nc(CSc4nnnn4-c4ccccc4)cc(=O)[nH]3)nc(C)c2c1	-0.78	-0.43	14.3	+
N/C(Cc1ccc([N+](=O)[O-])cc1)=N\OC(=O)c1ccccc1F	-0.612	0.23	.	i
COc1ccccc1/C=C/C1(C(=O)NC2CCCC2)CC(=O)N1c1ccccc1 (stereo not drawn)	-0.144	1.13	.	.
Cn1cccc1Cc1nnc(SCC(=O)Nc2nc3ccccc3s2)n1CCc1ccccc1	2.31	0.57	.	+
CC(=O)/C(=N\Nc1ccc(C)cc1)Sc1nncn1C	2.8	0.01	20.6	+
CCOC(=O)c1c(NC(=O)Nc2ccc(Cl)cc2)sc(C)c1C	-0.329	-0.35	-36.8	i
CCOc1ccc(-n2cc(C(=O)Nc3cccc(OC)c3)c3cc(OC)c(OC)cc3c2=O)cc1	1.19	-1.21	35.1	i
Cn1cc(CN2C[C@H]3CC[C@H]2C3)c(-c2ccccc2F)n1	-0.833	.	10.0	i
C=CCN1C(=O)C2(NNc3ccccc3O2)c2ccccc21 (stereo not drawn)	0.302	0.54	-102.7	+
O=C1c2ccccc2C(=O)C12OC2c1ccc(Cl)cc1Cl (stereo not drawn)	-4.57*	0.21	20.6	i
SMILES	Dynein transport	Ins promoter up	INS promoter inh	Autophagy HCS
COc1ccc(C(=O)N/N=C/c2cn[nH]c2-c2ccc(OC)cc2OC)cc1	0.809	0.1	65.5*	i
Cn1ncc([N+](=O)[O-])c1C(=O)N/N=C/c1cccc([N+](=O)[O-])c1	-0.791	0.69	.	i
c1ccc(CC2CCN(C3=Nc4cccc5cccc3c45)CC2)cc1	0.172	.	-82.9	+
COc1ccc(-c2nnc(N)s2)cc1	-0.0399	-0.64	75.0*	i
O=C(c1ccco1)c1coc2c1cc(O)c1ccccc12	0.294	0.47	.	i
CC(=O)Nc1ccc(NC(=O)C(C)OC(=O)C2CCN(S(=O)(=O)c3cccs3)CC2)cc1 (stereo not drawn)	-0.572	0.17	.	.
CNC(=O)C(=O)N/N=C/c1ccc(Br)cc1	0.563	-0.04	70.6*	i
CCc1c(C)c(C#N)c2nc3ccccc3n2c1N1CCN(c2cc(C)ccn2)CC1	-0.56	0.43	2.8	i
CN(C)CCNC(=O)c1ccc(Cl)s1	0.278	-0.01	-23.7	i
COc1c2ccccc2c(OC)c2ccccc12	1.14	0.09	41.2	+
COc1ccc(/C=C/C(=O)Oc2cc(C)[nH]c(=O)c2[N+](=O)[O-])cc1OC	-1.32	0.16	-40.0	i
CCOC(=O)CSc1nc(C)c2ccccc2n1	0.168	-0.09	78.6*	i
O=C(CSc1ncccn1)N1CCC(Cc2ccccc2)CC1	0.778	-0.82	.	i
Cc1ccc2nc3cc([N+](=O)[O-])cc([N+](=O)[O-])c3cc2c1	-6.25*	.	-488.2	+
CCn1ncc(Br)c1C(=O)Nc1sc2c(c1C(N)=O)CCC2	0.728	3.46*	45.5	i
O=C(CSc1ncn[nH]1)NC1CC2CCC1C2 (stereo not drawn)	1.11	1.2	27.3	+
Cc1ccc(OCc2nc(-c3cccs3)no2)c([N+](=O)[O-])c1	1.07	-0.48	13.3	i
O=S(=O)(NC(=NCCc1ccc(Cl)cc1)c1ccccc1Cl)c1cccs1	-0.0457	-1.62	.	i
Cc1ccc(NC(=O)CN(C)C(=O)CSc2nncn2C)cc1	-0.16	0.13	-18.6	i
O=C(Cn1c(-c2cncs2)nc2ccccc21)NCCc1ccccc1	-0.149	0.71	.	i
CCOc1ccc2nc(Nc3nc(CSc4nnnn4-c4ccccc4)cc(=O)[nH]3)nc(C)c2c1	-0.277	-0.84	.	i
O=C(N/N=C/c1ccccc1)c1n[nH]c2c1CCCC2	-0.578	0.13	.	i
Cc1cc(C)n(-c2nc3ccccc3nc2Nc2ccc3c(c2)OCO3)n1	0.521	-0.93	.	i
COc1cccc(C(c2nnnn2Cc2ccccc2)N2CCN(C3CCCC3)CC2)c1OC (stereo not drawn)	1.03	-1.65	18.2	+
CSc1cccc(NC(=O)Nc2ccccc2C(N)=O)c1	-0.68	0.51	.	.
SMILES	Dynein transport	Ins promoter up	INS promoter inh	Autophagy HCS
CCCCN(CC)CCCNC(=S)Nc1ccc2nc(N3CCN(C)CC3)cc(C)c2c1	-0.152	1.23	.	+
O=C1CN(C(=O)c2cc3ccccc3oc2=O)C(c2ccc(F)cc2)c2cc(Br)ccc2N1 (stereo not drawn)	-0.272	0.76	-38.1	+
O=C(NCC(c1ccco1)N1CCCC1)c1ccccc1F (stereo not drawn)	-0.771	-0.15	-35.1	i
COc1cccc(C(=O)NC2=NCCS2)c1	-0.0435	.	75.0*	i
CCc1ccc(S(=O)(=O)c2nnn3c2nc(NCCNC(C)=O)c2ccccc23)cc1	2.3	1.71	83.3*	i
Cc1c(Cl)cccc1N=c1c([N+](=O)[O-])nn(-c2ccccc2)n1O	1.57	.	.	+
C=CCNc1nc(S(=O)Cc2ccc(C)cc2)nc2c1CCCC2 (stereo not drawn)	0.13	-0.71	73.3*	i
COc1ccc(-c2cc(C(F)(F)F)n3nc(C(=O)NCc4ccco4)cc3n2)cc1	-0.908	0.03	.	+
COc1ccccc1CN1C(=O)[C@@H]2C(CCC(N)=O)NC3(C(=O)Nc4c3ccc(Cl)c4C)[C@@H]2C1=O (stereo partly drawn)	0.233	-0.13	71.4*	i
O=C(c1ncc[nH]1)c1cccs1	0.471	0.36	.	.
COCCNC(=O)/C=C/c1c(Cl)cccc1Cl	0.566	0.79	71.4*	i
N#Cc1c(C(F)(F)F)cc(-c2ccc(Cl)c(Cl)c2)nc1SCCN1CCOCC1	-0.856	-0.4	.	i
COc1ccc2cc3cc(C(=O)NCCN4CCN(Cc5ccccc5)CC4)oc3nc2c1	3.25	-0.49	34.4	+
